In the library only some 3.7% were active in any assay of this set; here they are far more common.
KCNQ1 inh – inhibitors of human KCNQ1 potassium channel; 1.3% of 310,000 active; CHO-K1 KCNQ1, FluxOR thallium flux fluorescence; hits give high values; AID 2642; P51787; B-score at 10 µM;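 active = compounds whose thallium flux B-score, printed positive for inhibition, exceeds three library SD while starting fluorescence stays within three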;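 also: channel opened by potassium depolarization with thallium stimulus after 20 min compound exposure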
hERG protect – shields human hERG channel from block by proarrhythmic agents; Q12809; CHO-hERG, FluxOR thallium flux, dofetilide IC70 present; activation (rescue from dofetilide block), less the hit threshold, % at 10 µM; 0.51% of 310,000 active; AID 1511;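 active = activation above the mean of controls blocked by dofetilide plus 5 SD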;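 also: thallium influx through hERG after potassium depolarization seen as dye fluorescence rise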
Target sequence (Q12809 whole entry, looked up): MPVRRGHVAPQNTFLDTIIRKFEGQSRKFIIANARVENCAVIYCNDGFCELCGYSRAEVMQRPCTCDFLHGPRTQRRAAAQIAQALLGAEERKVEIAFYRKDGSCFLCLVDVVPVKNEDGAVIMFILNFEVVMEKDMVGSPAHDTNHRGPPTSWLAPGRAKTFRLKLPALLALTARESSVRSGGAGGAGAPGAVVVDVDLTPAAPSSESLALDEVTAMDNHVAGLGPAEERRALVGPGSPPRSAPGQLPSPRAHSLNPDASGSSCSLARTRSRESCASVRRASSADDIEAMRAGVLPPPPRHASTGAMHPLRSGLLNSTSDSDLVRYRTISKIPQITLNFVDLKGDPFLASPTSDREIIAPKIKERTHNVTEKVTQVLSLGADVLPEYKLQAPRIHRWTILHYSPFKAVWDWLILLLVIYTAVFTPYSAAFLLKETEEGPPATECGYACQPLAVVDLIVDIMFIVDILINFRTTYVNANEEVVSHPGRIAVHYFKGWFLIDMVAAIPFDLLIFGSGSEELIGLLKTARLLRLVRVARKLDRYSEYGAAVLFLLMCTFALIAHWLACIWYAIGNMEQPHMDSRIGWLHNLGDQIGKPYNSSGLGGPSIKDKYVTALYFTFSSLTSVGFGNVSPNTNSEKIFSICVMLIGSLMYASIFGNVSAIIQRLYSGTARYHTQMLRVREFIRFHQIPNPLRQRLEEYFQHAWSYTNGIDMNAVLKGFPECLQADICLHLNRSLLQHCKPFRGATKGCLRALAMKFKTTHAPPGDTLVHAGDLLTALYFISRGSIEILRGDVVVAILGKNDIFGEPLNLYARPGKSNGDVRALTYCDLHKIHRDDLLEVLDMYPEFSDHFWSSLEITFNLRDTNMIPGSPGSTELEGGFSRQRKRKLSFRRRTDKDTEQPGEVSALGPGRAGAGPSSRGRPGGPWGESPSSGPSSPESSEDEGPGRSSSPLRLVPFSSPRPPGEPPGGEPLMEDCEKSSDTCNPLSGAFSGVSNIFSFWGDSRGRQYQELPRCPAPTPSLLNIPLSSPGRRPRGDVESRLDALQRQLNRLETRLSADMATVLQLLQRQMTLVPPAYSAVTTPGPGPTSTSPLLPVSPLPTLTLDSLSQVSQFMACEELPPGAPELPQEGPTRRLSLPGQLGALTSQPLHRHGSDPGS
KCNQ1 pot – human KCNQ1 channel potentiation or activation | CHO-K1 KCNQ1, thallium flux FluxOR fluorescence; hits give high values | B-score at 10 µM | 0.35% of 310,000 active | AID 2648;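 active = fluorescence ratio B-score, a plate-corrected score, at least three library SD, with initial intensity B-score within 5 SD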
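assay system = CHO-K1 cells stably expressing KCNQ1 | medium = assay buffer, equal DMSO in all wells | timing = 37 °C overnight plating, 90-min dark dye load, 20-min compound pretreatment | measured by = kinetic FluxOR thallium fluorescence, 10-s 1-Hz baseline, 110-s post-stimulus read | measure = fluorescence change relative to baseline, converted to B score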
Kir21 block – Kir2.1 (mouse) channel inhibition. 0.85% of 310,000 active. P35561. HEK293-Kir2.1, FluxOR thallium flux fluorescence; hits give low values. B-score at 10 µM;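 active = fluorescence ratio B-score at or below minus 3 SD of library scores, with starting-brightness B-score within 2 SD, cut at about -4.2 in these data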;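 also: channel flux triggered by added potassium and thallium sulfate stimulus; B-score of peak minus minimum fluorescence over baseline after thallium stimulus; more negative B-score means stronger Kir2.1 block with less thallium influx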
KCNK9 block – blocks the human KCNK9 two-pore domain potassium channel; B-score at 10 µM; Q9NPC2; 1.2% of 310,000 active; HEK293 KCNK9, FluxOR thallium flux fluorescence; hits give low values;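 active = ratio B-score over 3 SD below the library mean, with starting fluorescence within 5 SD of its mean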;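 also: negative B-score means less thallium flux so channel inhibition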
KCNK3 block – human KCNK3 channel inhibition, primary screen; O14649; CHO-KCNK3 thallium flux, FluxOR fluorescence; hits give low values; B-score at 10 µM; 0.84% of 340,000 active; AID 602410;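 active = B-score under library mean minus 4 SD, starting fluorescence ratio at most library mean plus 5 SD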;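 also: more negative B-score means stronger inhibition of thallium flux through KCNK3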
A number is an active result.

Screening O=C(COc1ccc2ccccc2c1)Nc1cccnc1Cl returned KCNQ1 inh inactive, hERG protect inactive, KCNQ1 pot inactive, Kir21 block inactive, KCNK9 block inactive and KCNK3 block inactive.
For CCOC(=O)Cc1csc(NC(=S)NC(=O)c2ccc(F)cc2)n1 the results were KCNQ1 inh inactive, hERG protect inactive, KCNQ1 pot 8, Kir21 block inactive, KCNK9 block inactive and KCNK3 block inactive.
COc1cccc(CNc2ccc(S(N)(=O)=O)cc2)c1OCc1ccccc1F was read as KCNQ1 inh inactive, hERG protect inactive, KCNQ1 pot inactive, Kir21 block -5.1, KCNK9 block inactive and KCNK3 block inactive.
`O=C(Cn1cnc2ccccc2c1=O)NCCC(=O)Nc1ccc(F)cc1` gave KCNQ1 inh inactive, hERG protect inactive, KCNQ1 pot inactive, Kir21 block inactive, KCNK9 block inactive and KCNK3 block inactive.
Oc1c(N=NC(=S)Nc2ccccc2F)c2ccccc2n1Cc1ccc(F)cc1 was read as KCNQ1 inh inactive, hERG protect 55, KCNQ1 pot 15, Kir21 block inactive, KCNK9 block inactive and KCNK3 block inactive.
For CC(=O)n1cc(C(C[N+](=O)[O-])SCCN)c2ccccc21 (stereo unspecified) the results were KCNQ1 inh inactive, hERG protect inactive, KCNQ1 pot inactive, Kir21 block -13, KCNK9 block inactive and KCNK3 block inactive.
OC(CNCCc1ccc(C(F)(F)F)cc1)COc1cccc2ccccc12 (stereo unspecified) was read as KCNQ1 inh inactive, hERG protect 5.3, KCNQ1 pot inactive, Kir21 block -8.02, KCNK9 block inactive and KCNK3 block inactive.
`CCc1nc2ccccc2n1CCc1ccccc1` gave KCNQ1 inh inactive, hERG protect inactive, KCNQ1 pot inactive, Kir21 block inactive, KCNK9 block inactive and KCNK3 block inactive.
O=C(NCCNCc1cccc(Cl)c1)c1ccco1 was read as KCNK3 block inactive.
CC(C)C(NC(=O)CSCc1ccc([N+](=O)[O-])cc1)C(C)C was read as KCNQ1 inh inactive, hERG protect inactive, KCNQ1 pot inactive, Kir21 block -4.46, KCNK9 block inactive and KCNK3 block inactive.
Screening CCN(CC)CCCNC(=S)N1CCN(c2nc(-c3ccccc3)cs2)CC1 returned KCNQ1 inh inactive, hERG protect inactive, KCNQ1 pot inactive, Kir21 block inactive, KCNK9 block inactive and KCNK3 block inactive.
COc1ccc(Nc2nc(N)c3ccccc3n2)c(OC)c1 was read as KCNQ1 inh inactive, hERG protect inactive, KCNQ1 pot inactive, Kir21 block -5.1, KCNK9 block inactive and KCNK3 block inactive.
Cn1nc(CC#N)c2c(=N)n(N)cnc21 was read as KCNK3 block inactive.
`CCc1c(C)sc(NC(=O)CN2CCN(C(=O)c3ccco3)CC2)c1C(=O)OC` gave KCNQ1 inh inactive, hERG protect inactive, KCNQ1 pot 22, Kir21 block inactive, KCNK9 block inactive and KCNK3 block inactive.
Screening Cc1ccc2cc3c(=O)n(C)cc(C=O)c3nc2c1 returned KCNK3 block inactive.
Screening CCn1nccc1C(=O)Nc1ccc(Cl)cn1 returned KCNQ1 inh inactive, hERG protect inactive, KCNQ1 pot inactive, Kir21 block inactive, KCNK9 block inactive and KCNK3 block inactive.
Screening CCN(C(=O)CSc1nc2cc(Cl)ccc2c(=O)n1CC(C)C)C1CCS(=O)(=O)C1 (stereo unspecified) returned KCNQ1 inh inactive, hERG protect inactive, KCNQ1 pot inactive, Kir21 block inactive, KCNK9 block inactive and KCNK3 block -11.
`CN(C)CCCNC(=O)/C(=C\c1ccc(-c2ccc(Br)cc2)o1)NC(=O)c1ccccc1` gave KCNQ1 inh inactive, hERG protect inactive, KCNQ1 pot inactive, Kir21 block inactive, KCNK9 block inactive and KCNK3 block inactive.
O=C(Cc1cccc(NC(=O)C2CCCN(C(=O)C3CCCC3)C2)c1)Nc1ccc(C(=O)N2CCCCC2)cc1 (stereo unspecified) was read as KCNK3 block inactive.
`Cc1sc2ncnc(SCC(=O)c3ccc(O)cc3O)c2c1C` gave KCNQ1 inh inactive, hERG protect inactive, KCNQ1 pot 8, Kir21 block inactive, KCNK9 block inactive and KCNK3 block inactive.
CCc1nc2c(c(=O)c3ccccc3n2C)c(=O)n1CCc1ccc(OC)cc1 was read as KCNQ1 inh 7, hERG protect inactive, KCNQ1 pot inactive, Kir21 block inactive and KCNK9 block -12.
For Cc1ccc(S(=O)(=O)N2CCN(c3ncnc4scc(-c5ccccc5)c34)CC2)cc1 the results were KCNK3 block inactive.
`O=C(Nc1cccnc1)c1ccc(COc2cc(Cl)ccc2Cl)o1` gave KCNQ1 inh inactive, hERG protect 26, KCNQ1 pot inactive, Kir21 block inactive, KCNK9 block inactive and KCNK3 block inactive.
CC1Cc2ccccc2N1S(=O)(=O)c1cccc(C(=O)NCCCO)c1 (stereo unspecified) was read as KCNQ1 inh inactive, hERG protect inactive, KCNQ1 pot inactive, Kir21 block inactive, KCNK9 block inactive and KCNK3 block inactive.
For Cc1ccc(CCNC(=O)C(C)n2nc(C)c3c(C)n(-c4ccccc4)nc3c2=O)cc1 (stereo unspecified) the results were KCNQ1 inh inactive, hERG protect inactive, KCNQ1 pot inactive, Kir21 block inactive, KCNK9 block inactive and KCNK3 block inactive.
`COc1ccc(C(CC(=O)c2ccc(C)cc2)Nc2ccc([N+](=O)[O-])cc2)cc1` (stereo unspecified) gave KCNQ1 inh 6, hERG protect inactive, KCNQ1 pot inactive, Kir21 block inactive, KCNK9 block inactive and KCNK3 block inactive.
Screening N#CC1=C(SCc2ccccc2)NC(=O)CC1c1ccc(O)cc1 (stereo unspecified) returned KCNQ1 inh inactive, hERG protect inactive, KCNQ1 pot inactive, Kir21 block -4.4, KCNK9 block inactive and KCNK3 block inactive.
`COc1ccc(CCN(C)Cc2cccc3ccccc23)cc1OC` gave KCNQ1 inh inactive, hERG protect inactive, KCNQ1 pot inactive, Kir21 block inactive, KCNK9 block inactive and KCNK3 block inactive.
CCOC(=O)CSc1ccc(S(=O)(=O)N(CC)CC)cc1[N+](=O)[O-] was read as KCNQ1 inh inactive, hERG protect inactive, KCNQ1 pot inactive, Kir21 block inactive, KCNK9 block -6.8 and KCNK3 block inactive.
`Cc1ccc2c(c1)N(C(=O)CCC(=O)N1CCN(c3ccccc3)CC1)CCO2` gave KCNQ1 inh inactive, hERG protect inactive, KCNQ1 pot inactive, Kir21 block inactive, KCNK9 block inactive and KCNK3 block inactive.
For CC(OC(=O)Cc1ccc(Cl)cc1)C(=O)NCCC1=CCCCC1 (stereo unspecified) the results were KCNQ1 inh inactive, hERG protect inactive, KCNQ1 pot inactive, Kir21 block inactive, KCNK9 block inactive and KCNK3 block inactive.
